Reference: PMC7346273 (ACS Omega, 2020)

Biological target: Aβ40 (Homo sapiens, UniProt P05067)
Assay: Aβ40 aggregation inhibition and fibril destabilization
Format: biochemical
Details: synthetic peptides
Outline: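 Aβ40 was pre-treated in HFIP (1.0 mg/mL), lyophilized, stored at −20 °C, redissolved in DMSO to 5 mM and sonicated 10 min. It was diluted into PBS pH 7.5 with 0.2% SDS (100 μM final) and incubated at 37 °C for 7 days, with test compound added before incubation or to preformed aggregates. Samples were imaged by acoustic AC-mode AFM. ThT was read immediately (Aβ40 5 μM, ThT 20 μM; ex 450 nm, em 480–600 nm) with the no-Aβ40 background subtracted; mean ± SD, three independent experiments.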

Sequence of Aβ40 (P05067 672-711 limits assumed): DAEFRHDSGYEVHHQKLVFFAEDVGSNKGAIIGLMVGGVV

ThT fluorescence of treated Aβ40 compared to control (Aβ40/peptide = 10:1, 7 days, ThT 20 μM, Aβ40 5 μM): even higher ThT fluorescence
effect on Aβ40 aggregation (AFM) (Aβ40/peptide = 10:1, PBS pH 7.5 with 0.2% SDS, 37 °C, 7 days): aggravated the aggregation tendency
Substance: KAISFSK [Peptide P1]
